Assay results as given in ChEMBL document CHEMBL1127568, “A new series of PDGF receptor tyrosine kinase inhibitors: 3-substituted quinoline derivatives” (J Med Chem, 1994).

Columns and labels:
[1] = biological target: T1, Platelet-derived growth factor receptor (Homo sapiens, UniProt P09619+P16234); assay: Inhibition of human PDGF receptor phosphorylation; 0.015-0.025; assay type: protein-complex assay
In short: (§1)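 PDGF receptor from NIH 3T3 cell lysates (cells made quiescent 24 h in 0.5% calf serum), stimulated with 10 ng/mL PDGF for 30 min at 4 °C and immunoprecipitated on Protein A beads. Each compound ran in at least two dose-response assays.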

[2] = biological target: Epidermal growth factor receptor (Homo sapiens, UniProt P00533); assay: Concentration required to inhibit phosphorylation of isolated human epidermal growth factor tyrosine kinase receptor by 50%
[3] = biological target: T1, Platelet-derived growth factor receptor; assay: Inhibition of human PDGF receptor phosphorylation; 0.1-0.6; assay type: protein-complex assay
In short: (§2)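 Receptor from quiescent NIH 3T3 cell lysates (24 h in 0.5% calf serum before lysis), stimulated with 10 ng/mL PDGF for 30 min at 4 °C, then immunoprecipitated with anti-PDGF receptor antibody on Protein A beads. Compound pre-incubated 10 min at 4 °C in 50 mM Tris, 10 mM MnCl2, pH 7.5. At least two dose-response assays per compound.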

[4] = biological target: T1, Platelet-derived growth factor receptor; assay: Inhibition of human PDGF receptor phosphorylation; 0.1-0.25; assay type: protein-complex assay; in short: as §1
[5] = biological target: T1, Platelet-derived growth factor receptor; assay: Inhibition of isolated human PDGF receptor phosphorylation; assay type: protein-complex assay
[6] = biological target: T1, Platelet-derived growth factor receptor; assay: Inhibition of human PDGF receptor phosphorylation; 0.05-0.07; assay type: protein-complex assay; in short: as §1
[7] = biological target: T1, Platelet-derived growth factor receptor; assay: Inhibition of human PDGF receptor phosphorylation; 0.02-0.03; assay type: protein-complex assay; in short: as §1
[8] = biological target: T1, Platelet-derived growth factor receptor; assay: Inhibition of human PDGF receptor phosphorylation; 0.2-0.25; assay type: protein-complex assay; in short: as §1
[9] = biological target: T1, Platelet-derived growth factor receptor; assay: Inhibition of human PDGF receptor phosphorylation; 0.001-0.005; assay type: protein-complex assay; in short: as §1
[10] = biological target: T1, Platelet-derived growth factor receptor; assay: Inhibition of human PDGF receptor phosphorylation; 0.04-0.08; assay type: protein-complex assay; in short: as §1
[11] = biological target: T1, Platelet-derived growth factor receptor; assay: Inhibition of human PDGF receptor phosphorylation; 0.1-0.8; assay type: protein-complex assay; in short: as §1
[12] = biological target: T1, Platelet-derived growth factor receptor; assay: Inhibition of human PDGF receptor phosphorylation; 0.004-0.025; assay type: protein-complex assay; in short: as §1
[13] = biological target: T1, Platelet-derived growth factor receptor; assay: Inhibition of human PDGF receptor phosphorylation; 1-2; assay type: protein-complex assay; in short: as §1
[14] = biological target: T1, Platelet-derived growth factor receptor; assay: Inhibition of human PDGF receptor phosphorylation; 2-8; assay type: protein-complex assay; in short: as §1
[15] = biological target: T1, Platelet-derived growth factor receptor; assay: Inhibition of human PDGF receptor phosphorylation; 6-10; assay type: protein-complex assay
[16] = biological target: T1, Platelet-derived growth factor receptor; assay: Concentration required to inhibit phosphorylation of isolated human PDGF receptor by 50%; 0.3-1; assay type: protein-complex assay; in short: as §1
[17] = biological target: T1, Platelet-derived growth factor receptor; assay: Inhibition of human PDGF receptor phosphorylation; 0.02-0.08; assay type: protein-complex assay
[18] = biological target: T1, Platelet-derived growth factor receptor; assay: Inhibition of human PDGF receptor phosphorylation; 0.1-0.2; assay type: protein-complex assay; in short: as §1
[19] = biological target: T1, Platelet-derived growth factor receptor; assay: Inhibition of human PDGF receptor phosphorylation; 0.07-0.15; assay type: protein-complex assay
[20] = biological target: T1, Platelet-derived growth factor receptor; assay: Inhibition of human PDGF receptor phosphorylation; 0.025-0.03; assay type: protein-complex assay; in short: as §1
[21] = biological target: cAMP-dependent protein kinase (PKA) (Homo sapiens, UniProt P22694+P17612+P22612); assay: Test for the inhibition of protein kinase A; assay type: protein assay
[22] = biological target: T1, Platelet-derived growth factor receptor; assay: Inhibition of human PDGF receptor phosphorylation; 2-10; assay type: protein-complex assay; in short: as §1
[23] = biological target: T1, Platelet-derived growth factor receptor; assay: Inhibition of human PDGF receptor phosphorylation; 0.03-0.1; assay type: protein-complex assay; in short: as §2

Sequence of Epidermal growth factor receptor (P00533 whole entry): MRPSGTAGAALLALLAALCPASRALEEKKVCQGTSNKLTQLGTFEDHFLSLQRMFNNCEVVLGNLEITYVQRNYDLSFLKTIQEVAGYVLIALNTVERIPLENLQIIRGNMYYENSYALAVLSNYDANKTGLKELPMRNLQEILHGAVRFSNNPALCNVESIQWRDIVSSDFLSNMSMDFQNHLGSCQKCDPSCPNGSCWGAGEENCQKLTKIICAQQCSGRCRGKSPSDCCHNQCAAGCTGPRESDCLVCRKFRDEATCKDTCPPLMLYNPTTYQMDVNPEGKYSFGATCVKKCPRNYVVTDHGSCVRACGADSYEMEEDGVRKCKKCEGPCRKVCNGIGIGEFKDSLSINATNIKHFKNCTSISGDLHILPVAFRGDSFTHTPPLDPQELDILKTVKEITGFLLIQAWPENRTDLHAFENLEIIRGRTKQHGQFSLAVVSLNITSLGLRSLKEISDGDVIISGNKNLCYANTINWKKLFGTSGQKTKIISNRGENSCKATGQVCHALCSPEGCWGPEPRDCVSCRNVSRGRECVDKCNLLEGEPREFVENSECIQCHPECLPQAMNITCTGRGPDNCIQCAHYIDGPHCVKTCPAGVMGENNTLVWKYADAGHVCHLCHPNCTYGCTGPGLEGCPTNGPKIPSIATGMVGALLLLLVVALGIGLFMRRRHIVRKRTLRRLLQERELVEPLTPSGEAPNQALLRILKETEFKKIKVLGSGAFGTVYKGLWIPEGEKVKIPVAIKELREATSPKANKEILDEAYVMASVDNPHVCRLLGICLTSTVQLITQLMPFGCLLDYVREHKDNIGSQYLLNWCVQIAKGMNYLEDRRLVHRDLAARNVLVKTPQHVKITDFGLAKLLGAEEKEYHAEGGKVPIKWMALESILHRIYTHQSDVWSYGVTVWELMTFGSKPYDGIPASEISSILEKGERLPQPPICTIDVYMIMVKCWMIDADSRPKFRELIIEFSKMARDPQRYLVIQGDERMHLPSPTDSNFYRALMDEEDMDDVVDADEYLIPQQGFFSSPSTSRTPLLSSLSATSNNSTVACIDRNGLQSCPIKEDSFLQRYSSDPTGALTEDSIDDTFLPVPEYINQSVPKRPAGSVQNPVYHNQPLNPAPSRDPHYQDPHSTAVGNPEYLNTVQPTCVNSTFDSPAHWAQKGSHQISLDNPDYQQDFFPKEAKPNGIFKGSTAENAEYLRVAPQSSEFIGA

Row | Compound | IC50 [2] | IC50 [5] | also measured
1 | COc1ccc(-c2cnc3cc(OC)c(OC)cc3c2)s1 | > 20 µM | – | IC50 [4]: 0.25 µM
2 | COc1cc2cc(N)cnc2cc1OC | > 20 µM | > 50 µM | –
3 | COc1ccc2ncc(-c3ccsc3)cc2c1 | > 20 µM | – | IC50 [6]: 0.07 µM
4 | COc1ccc2cc(-c3cccnc3)cnc2c1OC | > 25 µM | > 50 µM | –
5 | Cc1ccc(C)c2ncc(-c3ccsc3)cc12 | > 20 µM | > 50 µM | –
6 | c1ccc2ncc(-c3ccsc3)cc2c1 | > 20 µM | – | IC50 [8]: 0.25 µM
7 | Cc1cc(C)c2cc(-c3ccsc3)cnc2c1 | > 20 µM | – | IC50 [9]: 0.005 µM
8 | Fc1cccc2ncc(-c3ccsc3)cc12 | – | 0.02 µM | –
9 | COc1cc2cc(-c3sccc3Cl)cnc2cc1OC | > 20 µM | 1 µM | –
10 | Fc1ccc2cc(-c3ccsc3)cnc2c1 | > 20 µM | – | IC50 [12]: 0.025 µM
11 | COc1cc2cc(O)cnc2cc1OC | > 20 µM | ≥ 20 µM | –
12 | c1ccc2ncc(-c3c[nH]c4ccccc34)cc2c1 | > 20 µM | – | IC50 [14]: 8 µM
13 | COc1ccc2cc(-c3c[nH]c4ccccc34)cnc2c1OC | > 20 µM | > 50 µM | –
14 | Oc1cc2cc(-c3cccnc3)cnc2cc1O | 0.5 µM | – | IC50 [15]: 10 µM
15 | COc1cc2cc(C#CC3CCCCC3)cnc2cc1OC | > 20 µM | – | IC50 [16]: 1 µM
16 | C(=C\c1cnc2ccccc2c1)/c1ccccc1 | > 20 µM | – | IC50 [18]: 0.2 µM
17 | COc1cc2cc([N+](=O)[O-])cnc2cc1OC | > 20 µM | > 50 µM | –
18 | COc1cc(OC)c2cc(-c3ccsc3)cnc2c1 | > 20 µM | – | IC50 [20]: 0.03 µM; IC50 [21]: > 200 µM
19 | COc1ccc(-c2cnc3cc(OC)c(OC)cc3c2)cc1OC | > 20 µM | – | IC50 [22]: 10 µM
20 | COc1ccc(/C=C/c2cnc3cc(OC)c(OC)cc3c2)cc1 | > 20 µM | – | IC50 [23]: 0.1 µM
21 | COc1cc2cc(-c3cc(OC)c(OC)c(OC)c3)cnc2cc1OC | > 20 µM | > 50 µM | –

More lines, main results first:

Row | IC50 [2] | IC50 [5] | Compound | also measured
22 | > 20 µM | – | COc1cc2cc(-c3cccc(F)c3)cnc2cc1OC | IC50 [1]: 0.025 µM
23 | > 20 µM | – | COc1cc2cc(-c3c[nH]c4ccccc34)cnc2cc1OC | IC50 [3]: 0.6 µM
24 | > 20 µM | – | COc1cc2cc(-c3ccc(O)cc3)cnc2cc1OC | IC50 [7]: 0.03 µM
25 | > 20 µM | – | COc1cc2cc(-c3cccs3)cnc2cc1OC | IC50 [10]: 0.08 µM
26 | > 25 µM | – | COc1cc2cc(-c3cccnc3)cnc2cc1OC | IC50 [11]: 0.8 µM
27 | > 20 µM | > 30 µM | COc1cc2cc(-c3ccc(OCc4ccccc4)cc3)cnc2cc1OC | –
28 | > 20 µM | – | COc1cccc(-c2cnc3cc(OC)c(OC)cc3c2)c1 | IC50 [13]: 2 µM
29 | > 20 µM | ≥ 20 µM | COc1cc2cc(-c3ccc4ccccc4c3)cnc2cc1OC | –
30 | > 20 µM | 2 µM | COc1cc2cc(-c3ccccc3OC)cnc2cc1OC | –
31 | > 20 µM | – | COc1cc2cc(NCc3ccccc3)cnc2cc1OC | IC50 [17]: 0.08 µM
32 | > 20 µM | – | COc1cc2cc(-c3ccccc3)cnc2cc1OC | IC50 [19]: 0.15 µM
